Laboratory results from ChEMBL document CHEMBL1125771, “Synthesis, activation, and cytotoxicity of aldophosphamide analogues” (J Med Chem, 1991).

Columns and labels:
[1] = tested on: L1210; assay: In vivo antitumor activity against intraperitoneal murine wild type L1210 Leukemia cells at 510 umol/kg; assay type: functional, Mus musculus
[2] = tested on: L1210; assay: In vivo antitumor activity against intraperitoneal murine wild type L1210 Leukemia cells at 170 umol/kg; assay type: functional, Mus musculus
[3] = tested on: L1210; assay: In vivo antitumor activity against intraperitoneal murine wild type L1210 Leukemia cells at 340 umol/kg; assay type: functional, Mus musculus
[4] = tested on: L1210; assay: In vitro antitumor activity against cyclophosphamide-resistant L1210/CP cells; assay type: functional, Mus musculus
In short: (§1)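 Clonogenic survival assay in wild-type or cyclophosphamide-resistant L1210 and P388 cells with 1-h drug exposure. LC99 is the concentration that lowers colony formation to 1% of control. It comes from linear regression of log surviving fraction vs concentration over the linear portion, using at least three determinations. Standard errors are within ±10%.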

[5] = tested on: L1210; assay: In vitro antitumor activity against wild-type L1210/0 cells; assay type: functional, Mus musculus; in short: as §1
[6] = tested on: L1210; assay: Ratio of resistance factor LC99 […] to that of LC99 […]; assay type: functional, Mus musculus
In short: (§2)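 Resistance factor is LC99 in the cyclophosphamide-resistant line divided by LC99 in the wild-type line. Each LC99 is from a clonogenic assay with 1-h drug exposure: the concentration that reduces colonies to 1% of control, by linear regression of log survival vs concentration from at least three determinations.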

[7] = tested on: P388; assay: In vitro antitumor activity against cyclophosphamide-resistant P388/CP cells; assay type: functional, Mus musculus; in short: as §1
[8] = tested on: P388; assay: In vitro antitumor activity against wild-type P388/0 cells; assay type: functional, Mus musculus; in short: as §1
[9] = tested on: P388; assay: Ratio of resistance factor LC99 […] to that of LC99 […]; assay type: functional, Mus musculus; in short: as §2
[10] = Hydrolysis rate constant at pH 7.4 and 50 mM HEPES buffer; assay type: ADME
In short: (§3)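 Spectrophotometric hydrolysis assay of model perhydrooxazines at 37 °C. Buffer strength was varied by mixing a stock of 0.25 M HEPES, phenol red (10 mg/100 mL) and KCl (μ = 0.20) with a matching stock that lacked HEPES. Substrate was added in DMSO (1:4 v/v) at a perhydrooxazine:buffer molar ratio of 0.1, with DMSO in the reference cell. The phenol red absorbance rise at 560 nm was read over 1 h. k came from the slope of ln(A∞ − At) vs time.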

[11] = Hydrolysis rate constant at pH 7.4 and 12.5 mM HEPES buffer; assay type: ADME; in short: as §3
[12] = Hydrolysis rate constant at pH 7.4 and 25 mM HEPES buffer; assay type: ADME; in short: as §3
[13] = Hydrolysis rate constant at pH 7.8 and 25 mM HEPES buffer; assay type: ADME; in short: as §3
[14] = Hydrolysis rate constant at pH 6.8 and 25 mM HEPES buffer; assay type: ADME; in short: as §3
[15] = Hydrolysis rate constant at pH 7 and 25 mM HEPES buffer; assay type: ADME; in short: as §3

| khydr [10] | khydr [11] | khydr [12] | khydr [13] | khydr [14] | khydr [15] | Structure (SMILES) | T/C [1] | T/C [2] | T/C [3] | LC99 [4] | LC99 [5] | RF [6] | LC99 [7] | LC99 [8] | RF [9] |
| --- | --- | --- | --- | --- | --- | --- | --- | --- | --- | --- | --- | --- | --- | --- | --- |
| – | – | – | – | – | – | CC1CC(C)(C)NC(CC(OP(=O)(N(CCCl)CCCl)N2CCOCC2)c2ccccc2)O1 (stereo unspecified) | 111% | 100% | 100% | 38 µM | 28 µM | 1.4 | 22 µM | 16 µM | 1.4 |
| – | – | – | – | – | – | CCN(CC)P(N)(=O)OC(CC1NC(C)(C)CC(C)O1)c1ccccc1 (stereo unspecified) | – | – | – | >200 µM | >200 µM | – | >200 µM | >200 µM | – |
| – | – | – | – | – | – | CCN(CC)P(=O)(OCCC1NC(C)(C)CC(C)O1)N(CC)CC (stereo unspecified) | – | – | – | >200 µM | >200 µM | – | >200 µM | >200 µM | – |
| – | – | – | – | – | – | CC1CC(C)(C)NC(CC(OP(N)(=O)N(CCCl)CCCl)c2ccccc2)O1 (stereo unspecified) | – | 125% | 125% | 14 µM | 13 µM | 1.1 | 10 µM | 7 µM | 1.4 |
| 0.0086 min⁻¹ | 0.0088 min⁻¹ | 0.0085 min⁻¹ | – | – | – | CC[C@H]1NC(C)(C)C[C@@H](C)O1 | – | – | – | – | – | – | – | – | – |
| – | – | – | – | – | – | CC1CC(C)(C)NC(CCOP(=O)(N(CCCl)CCCl)N(CCCl)CCCl)O1 (stereo unspecified) | – | – | – | 19 µM | 7 µM | 2.7 | 10 µM | 5 µM | 2 |
| – | – | – | – | – | – | CC1CC(C)(C)NC(CCOP(=O)(N(CCCl)CCCl)N2CCOCC2)O1 (stereo unspecified) | 113% | – | 113% | 150 µM | 84 µM | 1.8 | 117 µM | 56 µM | 2.1 |
| 0.0095 min⁻¹ | 0.0086 min⁻¹ | 0.0094 min⁻¹ | 0.0082 min⁻¹ | 0.0042 min⁻¹ | 0.0065 min⁻¹ | C[C@@H]1CC(C)(C)N[C@H](CCc2ccccc2)O1 | – | – | – | – | – | – | – | – | – |
| – | – | – | – | – | – | CC1CC(C)(C)NC(CC(OP(=O)(N(CCCl)CCCl)N(CCCl)CCCl)c2ccccc2)O1 (stereo unspecified) | 170% | 125% | 150% | 3 µM | 2 µM | 1.5 | 2 µM | 2 µM | 1 |
| – | – | – | – | – | – | CC1CC(C)(C)NC(CCOP(N)(=O)N(CCCl)CCCl)O1 (stereo unspecified) | 167% | 144% | 144% | 145 µM | 21 µM | 6.9 | 92 µM | 19 µM | 4.8 |
